Test results from ChEMBL document CHEMBL1146728, “Statin-derived 1,3-oxazinan-2-ones as submicromolar inhibitors of LFA-1/ICAM-1 interaction: stabilization of the metabolically labile vanillyl side chain” (Bioorg Med Chem Lett, 2004).

Columns and labels:
Mus musculus [1] = assay: Anti-inflammatory activity against murine model of allergic contact dermatitis (mACD) after single oral administration (0.1 mg/kg) (in vivo); format: functional
Method in brief: (§1)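 Oxazolone-sensitized mice, eight per group, challenged with 10 µL of 2.0% oxazolone on the inner surface of the right ear; unchallenged left ear served as control. Single oral dose of compound given 2 h after challenge. Ear weight difference at 24 h used as swelling measure. Result is % inhibition versus vehicle controls, mean ± SEM, ANOVA/Dunnett or H/U-test.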

[2] = Intrinsic clearance in human liver microsomes was determined; format: ADME, Microsome; conditions: read-out: Clearance
Method in brief: (§2)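 Pooled liver microsomes at 0.15 mg/mL protein, compound at 1 µM, in 100 mM phosphate buffer pH 7.4 with 5 mM MgCl2, 1 mM EDTA, 0.35 mg/mL albumin and alamethicin, at 37°C. Started with final 4 mM UDPGA plus 1 mM NADPH and stopped at 5 and 20 min with ACN containing 0.02% FA. Single incubations, clearance in µL/min/mg.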

[3] = molecular target: T1, Intercellular adhesion molecule (ICAM-1), Integrin alpha-L/beta-2 (Homo sapiens, UniProt P05107+P20701); assay: In vitro inhibition of recombinant ICAM-1 binding to purified immobilized LFA-1 using cell-free assay; format: functional
Mus musculus [4] = assay: Anti-inflammatory activity against murine model of allergic contact dermatitis (mACD) after single oral administration (1 mg/kg) (in vivo); format: functional; method in brief: as §1
[5] = Intrinsic clearance in rat liver microsomes was determined; format: ADME, Microsome; conditions: read-out: Clearance; method in brief: as §2
[6] = molecular target: T1, Intercellular adhesion molecule (ICAM-1), Integrin alpha-L/beta-2; assay: Inhibition of HUT78 cell adhesion to immobilized ICAM-1 protein; format: functional, cell-based

T1 sequence (P20701 whole entry): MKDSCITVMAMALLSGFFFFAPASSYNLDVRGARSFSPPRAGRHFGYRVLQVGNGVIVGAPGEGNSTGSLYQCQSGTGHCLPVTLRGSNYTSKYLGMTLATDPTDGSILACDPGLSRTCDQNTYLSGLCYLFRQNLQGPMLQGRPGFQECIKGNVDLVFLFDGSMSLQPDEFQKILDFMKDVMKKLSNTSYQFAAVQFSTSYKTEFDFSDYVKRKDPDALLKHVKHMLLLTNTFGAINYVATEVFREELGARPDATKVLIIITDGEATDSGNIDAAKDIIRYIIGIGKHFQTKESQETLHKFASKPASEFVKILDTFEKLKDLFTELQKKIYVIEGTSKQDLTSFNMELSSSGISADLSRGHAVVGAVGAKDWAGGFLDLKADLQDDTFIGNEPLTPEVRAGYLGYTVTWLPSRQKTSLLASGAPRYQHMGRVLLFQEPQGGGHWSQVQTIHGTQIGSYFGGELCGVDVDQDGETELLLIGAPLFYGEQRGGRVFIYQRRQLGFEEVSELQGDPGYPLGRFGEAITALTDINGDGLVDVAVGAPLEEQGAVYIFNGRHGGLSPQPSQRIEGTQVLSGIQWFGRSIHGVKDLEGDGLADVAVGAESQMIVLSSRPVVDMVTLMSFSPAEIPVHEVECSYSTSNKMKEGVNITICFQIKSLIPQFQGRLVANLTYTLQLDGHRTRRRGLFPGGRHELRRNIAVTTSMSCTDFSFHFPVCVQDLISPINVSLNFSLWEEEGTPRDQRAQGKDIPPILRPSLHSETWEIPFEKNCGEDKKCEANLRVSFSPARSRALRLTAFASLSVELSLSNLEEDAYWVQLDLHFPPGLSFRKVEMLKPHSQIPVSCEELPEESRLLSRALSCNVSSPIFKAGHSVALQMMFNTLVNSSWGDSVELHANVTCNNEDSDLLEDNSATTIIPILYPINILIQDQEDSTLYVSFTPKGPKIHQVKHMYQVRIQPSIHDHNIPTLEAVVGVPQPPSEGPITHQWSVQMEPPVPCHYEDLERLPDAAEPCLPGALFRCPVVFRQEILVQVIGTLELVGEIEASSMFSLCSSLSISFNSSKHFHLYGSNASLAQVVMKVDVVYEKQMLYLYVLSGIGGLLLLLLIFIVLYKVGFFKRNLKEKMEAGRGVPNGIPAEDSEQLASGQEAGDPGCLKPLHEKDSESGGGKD
T1 sequence (P05362 whole entry, further chain): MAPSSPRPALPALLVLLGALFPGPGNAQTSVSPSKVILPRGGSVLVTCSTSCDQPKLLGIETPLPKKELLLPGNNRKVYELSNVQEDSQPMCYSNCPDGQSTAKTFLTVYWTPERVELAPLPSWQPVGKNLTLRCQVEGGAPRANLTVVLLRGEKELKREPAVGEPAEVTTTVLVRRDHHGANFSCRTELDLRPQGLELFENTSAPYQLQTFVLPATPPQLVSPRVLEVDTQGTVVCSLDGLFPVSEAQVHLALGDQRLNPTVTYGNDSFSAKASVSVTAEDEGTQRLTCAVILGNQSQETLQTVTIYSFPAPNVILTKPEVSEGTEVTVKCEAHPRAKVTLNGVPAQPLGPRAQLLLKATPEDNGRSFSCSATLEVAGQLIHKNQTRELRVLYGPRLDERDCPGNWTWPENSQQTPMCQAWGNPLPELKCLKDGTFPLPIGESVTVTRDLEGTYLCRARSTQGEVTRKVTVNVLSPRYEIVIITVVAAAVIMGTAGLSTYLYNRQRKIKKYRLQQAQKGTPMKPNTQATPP
T1 sequence (P05107 whole entry): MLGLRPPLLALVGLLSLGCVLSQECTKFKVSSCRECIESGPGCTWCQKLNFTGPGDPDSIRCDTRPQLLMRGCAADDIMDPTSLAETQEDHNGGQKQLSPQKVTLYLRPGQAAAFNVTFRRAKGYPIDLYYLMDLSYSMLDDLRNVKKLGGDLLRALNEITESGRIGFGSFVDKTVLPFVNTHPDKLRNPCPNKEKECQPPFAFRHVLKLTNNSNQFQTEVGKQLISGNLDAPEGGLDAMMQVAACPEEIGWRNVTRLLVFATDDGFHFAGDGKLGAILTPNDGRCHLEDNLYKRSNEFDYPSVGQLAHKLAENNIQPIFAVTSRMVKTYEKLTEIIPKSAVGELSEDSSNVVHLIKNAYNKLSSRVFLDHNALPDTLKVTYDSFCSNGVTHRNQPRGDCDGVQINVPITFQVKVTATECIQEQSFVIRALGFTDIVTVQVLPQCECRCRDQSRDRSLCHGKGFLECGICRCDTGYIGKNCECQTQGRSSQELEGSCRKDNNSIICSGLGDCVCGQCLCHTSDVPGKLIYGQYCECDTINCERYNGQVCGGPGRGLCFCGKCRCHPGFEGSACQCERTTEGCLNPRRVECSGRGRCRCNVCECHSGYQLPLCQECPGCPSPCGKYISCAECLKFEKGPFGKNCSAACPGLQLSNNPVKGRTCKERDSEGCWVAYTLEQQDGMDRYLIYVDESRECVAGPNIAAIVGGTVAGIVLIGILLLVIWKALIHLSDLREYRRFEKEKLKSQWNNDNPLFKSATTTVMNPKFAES

Structure (SMILES)	microsomal CLint [2] [µL/min/mg]	IC50 [3] [nM]	microsomal CLint [5] [µL/min/mg]	IC50 [6] [nM]	Inhibition (Mus musculus [1]) [%]	Inhibition (Mus musculus [4]) [%]
CC[C@H](C)C(=O)O[C@H]1C[C@@H](C)C=C2C=C[C@H](C)[C@H](CC[C@@H]3C[C@H](CC(=O)NC)N(Cc4ccc(O)c(OC)c4)C(=O)O3)[C@H]21	> 500	50	> 500	250	39	47
CC[C@H](C)C(=O)O[C@H]1C[C@@H](C)C=C2C=C[C@H](C)[C@H](CC[C@@H]3C[C@H](CC(=O)NC)N(CCc4ccc(O)c(OC)c4)C(=O)O3)[C@H]21	> 500	800	> 500	9500	29	43
CC[C@H](C)C(=O)O[C@H]1C[C@@H](C)C=C2C=C[C@H](C)[C@H](CC[C@@H]3C[C@H](CC(=O)NC)N(Cc4ccc(C(=O)NC)cc4)C(=O)O3)[C@H]21	> 500	620	> 500	> 30000	32	26
CC[C@H](C)C(=O)O[C@H]1C[C@@H](C)C=C2C=C[C@H](C)[C@H](CC[C@@H]3C[C@H](CC(=O)OC)N(Cc4cccc(OC)c4)C(=O)O3)[C@H]21	–	680	–	4500	–	23
CC[C@H](C)C(=O)O[C@H]1C[C@@H](C)C=C2C=C[C@H](C)[C@H](CC[C@@H]3C[C@H](CC(=O)OC)N(Cc4ccc5c(c4)OCO5)C(=O)O3)[C@H]21	–	1000	–	2590	32	42
CC[C@H](C)C(=O)O[C@H]1C[C@@H](C)C=C2C=C[C@H](C)[C@H](CC[C@@H]3C[C@H](CC(=O)NC)N(Cc4ccc5c(c4)OCO5)C(=O)O3)[C@H]21	383	170	100	6420	28	29
CC[C@H](C)C(=O)O[C@H]1C[C@@H](C)C=C2C=C[C@H](C)[C@H](CC[C@@H]3C[C@H](CC(=O)OC)N(Cc4ccc(C(=O)NC)cc4)C(=O)O3)[C@H]21	–	1300	–	> 30000	–	8
CC[C@H](C)C(=O)O[C@H]1C[C@@H](C)C=C2C=C[C@H](C)[C@H](CC[C@@H]3C[C@H](CC(=O)NC)N(Cc4ccc(C(C)(C)O)cc4)C(=O)O3)[C@H]21	> 500	1500	> 500	–	9	26
CC[C@H](C)C(=O)O[C@H]1C[C@@H](C)C=C2C=C[C@H](C)[C@H](CC[C@@H]3C[C@H](CC(=O)OC)N(Cc4ccc(O)c(OC)c4)C(=O)O3)[C@H]21	–	50	–	120	16	46

More lines, main results first:

microsomal CLint [2] [µL/min/mg]	IC50 [3] [nM]	microsomal CLint [5] [µL/min/mg]	IC50 [6] [nM]	Structure (SMILES)	Inhibition (Mus musculus [1]) [%]	Inhibition (Mus musculus [4]) [%]
55	270	123	6500	CC[C@H](C)C(=O)O[C@H]1C[C@@H](C)C=C2C=C[C@H](C)[C@H](CC[C@@H]3C[C@H](CC(=O)NC)N(Cc4cccc(OC)c4)C(=O)O3)[C@H]21	–	21
–	640	–	20500	CC[C@H](C)C(=O)O[C@H]1C[C@@H](C)C=C2C=C[C@H](C)[C@H](CC[C@@H]3C[C@H](CC(=O)OC)N(CCc4ccc(O)c(OC)c4)C(=O)O3)[C@H]21	9	30
–	3000	–	7690	CC[C@H](C)C(=O)O[C@H]1C[C@@H](C)C=C2C=C[C@H](C)[C@H](CC[C@@H]3C[C@H](CC(=O)OC)N(Cc4ccc(C(C)(C)O)cc4)C(=O)O3)[C@H]21	12	33
> 500	1150	207	5590	CC[C@H](C)C(=O)O[C@H]1C[C@@H](C)C=C2C=C[C@H](C)[C@H](CC[C@@H]3C[C@H](CC(=O)NC)N(Cc4ccc5c(c4)OC(F)(F)O5)C(=O)O3)[C@H]21	–	19
–	> 30000	–	> 30000	CC[C@H](C)C(=O)O[C@H]1C[C@@H](C)C=C2C=C[C@H](C)[C@H](CC[C@@H]3C[C@H](CC(=O)OC)N(Cc4ccc5c(c4)OC(F)(F)O5)C(=O)O3)[C@H]21	–	-3
205	870	214	> 30000	CC[C@H](C)C(=O)O[C@H]1C[C@@H](C)C=C2C=C[C@H](C)[C@H](CC[C@@H]3C[C@H](CC(=O)NC)N(Cc4ccc(C(=O)O)cc4)C(=O)O3)[C@H]21	–	21
